# Measured values from ChEMBL document CHEMBL5096187, “Efficient Synthesis and Bioevaluation of Novel Dual Tubulin/Histone Deacetylase 3 Inhibitors as Potential Anticancer Agents” (J Med Chem, 2021).
# What was measured:
# HCT-116 = test: Antiproliferative activity against human HCT-116 cells assessed as inhibition of cell viability measured for 48 hrs by microplate reader based MTT assay; format: functional; conditions: HCT-116, 48 h
# How it was run: (§1)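 Cells grown in RPMI-1640 with 10% FBS and seeded at 5000 cells/well. After overnight attachment, compound was added in medium with 0.1% DMSO for 48 h at 37 °C. Read-out was MTT for HCT-116, B16-F10 and A549, and CCK-8 for Jurkat (0.5 mg/mL, 4 h), with absorbance at 570 nm. IC50 from nonlinear regression; at least three independent experiments.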
# B16-F10 = test: Antiproliferative activity against mouse B16-F10 cells assessed as inhibition of cell viability measured for 48 hrs by microplate reader based MTT assay; format: functional; conditions: B16-F10, 48 h; how it was run: as §1
# Jurkat = test: Antiproliferative activity against human Jurkat cells assessed as inhibition of cell viability measured for 48 hrs by microplate reader based CCK-8 assay; format: functional
# A549 = test: Antiproliferative activity against human A549 cells assessed as inhibition of cell viability measured for 48 hrs by microplate reader based CCK-8 assay; format: functional; conditions: A549, 48 h
# [1] = target: T1, Protein deacetylase HDAC6 (Homo sapiens) (UniProt Q9UBN7); test: Inhibition of recombinant HDAC6 (unknown origin) at 1 uM relative to control
# T1 sequence (whole entry): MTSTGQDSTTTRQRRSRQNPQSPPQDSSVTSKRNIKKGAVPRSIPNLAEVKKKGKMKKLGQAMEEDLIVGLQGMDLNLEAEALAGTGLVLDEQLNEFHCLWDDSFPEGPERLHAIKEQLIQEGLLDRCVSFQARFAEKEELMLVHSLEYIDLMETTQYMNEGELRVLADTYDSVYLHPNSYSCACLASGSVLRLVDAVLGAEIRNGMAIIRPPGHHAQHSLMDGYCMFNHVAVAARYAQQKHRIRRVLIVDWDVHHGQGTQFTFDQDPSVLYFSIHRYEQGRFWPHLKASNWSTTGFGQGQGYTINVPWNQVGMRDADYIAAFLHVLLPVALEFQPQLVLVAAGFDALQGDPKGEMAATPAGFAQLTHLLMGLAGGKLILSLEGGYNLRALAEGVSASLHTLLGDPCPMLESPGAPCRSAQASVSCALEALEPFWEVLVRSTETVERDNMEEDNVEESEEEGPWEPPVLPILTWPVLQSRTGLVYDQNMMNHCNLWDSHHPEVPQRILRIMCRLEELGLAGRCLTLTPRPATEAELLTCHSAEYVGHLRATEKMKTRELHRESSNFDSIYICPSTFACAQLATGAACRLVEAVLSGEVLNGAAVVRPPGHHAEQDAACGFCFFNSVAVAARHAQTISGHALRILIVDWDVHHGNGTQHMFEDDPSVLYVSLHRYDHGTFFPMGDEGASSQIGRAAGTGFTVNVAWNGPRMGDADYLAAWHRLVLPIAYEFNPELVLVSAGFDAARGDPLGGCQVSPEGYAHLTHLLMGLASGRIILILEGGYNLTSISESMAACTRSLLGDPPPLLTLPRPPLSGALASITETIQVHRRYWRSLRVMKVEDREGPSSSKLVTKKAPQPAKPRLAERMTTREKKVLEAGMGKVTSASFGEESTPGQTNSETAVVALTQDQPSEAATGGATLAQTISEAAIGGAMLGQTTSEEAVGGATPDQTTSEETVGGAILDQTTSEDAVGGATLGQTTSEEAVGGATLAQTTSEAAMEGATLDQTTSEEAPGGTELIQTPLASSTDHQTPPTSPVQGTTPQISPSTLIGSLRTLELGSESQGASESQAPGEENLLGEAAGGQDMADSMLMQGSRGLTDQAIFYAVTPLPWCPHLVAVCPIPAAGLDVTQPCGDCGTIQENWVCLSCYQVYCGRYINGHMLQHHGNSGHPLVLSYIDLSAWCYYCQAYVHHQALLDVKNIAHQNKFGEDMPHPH
# How it was run: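 Single-point test at 1 μM against recombinant HDAC6 (15 ng/well) in 25 mM Tris pH 8.0, 1 mM MgCl₂, 0.1 mg/mL BSA, 137 mM NaCl, 2.7 mM KCl. Compound preincubated 5 min at room temperature, then Ac-Leu-Gly-Lys(Ac)-AMC 10 μM, 30 min at 37 °C. Trypsin/TSA developer 30 min. Fluorescence read at ex 350−360/em 450−460 nm.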
# Histone deacetylase 1 = Histone deacetylase 1 (Homo sapiens, UniProt Q13547); test: Inhibition of full length recombinant human HDAC1 (1 to 482 residues) expressed in Baculovirus system using Ac-Leu-Gly-Lys (Ac)-AMC as substrate pretreated for 5 mins followed by substrate addition and measured after 30 mins
# Histone deacetylase 1, sequence (Q13547 whole entry, the tested form may be a part): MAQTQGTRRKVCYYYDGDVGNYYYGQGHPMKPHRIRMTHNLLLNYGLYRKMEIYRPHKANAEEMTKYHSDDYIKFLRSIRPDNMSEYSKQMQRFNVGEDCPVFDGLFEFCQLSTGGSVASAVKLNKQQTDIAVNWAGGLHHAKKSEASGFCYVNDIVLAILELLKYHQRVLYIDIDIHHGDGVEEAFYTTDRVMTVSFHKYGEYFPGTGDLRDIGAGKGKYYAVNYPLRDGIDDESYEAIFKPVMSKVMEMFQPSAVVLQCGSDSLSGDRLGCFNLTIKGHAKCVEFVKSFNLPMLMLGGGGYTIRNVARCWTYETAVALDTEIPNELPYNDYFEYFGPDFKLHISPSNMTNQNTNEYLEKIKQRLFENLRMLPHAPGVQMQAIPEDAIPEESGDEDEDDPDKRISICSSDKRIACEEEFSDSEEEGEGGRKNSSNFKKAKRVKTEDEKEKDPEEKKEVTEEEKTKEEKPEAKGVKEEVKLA
# Histone deacetylase 3 = Histone deacetylase 3 (Homo sapiens, UniProt O15379); test: Inhibition of recombinant HDAC3 (unknown origin) using Ac-Leu-Gly-Lys (Ac)-AMC as substrate pretreated for 5 mins followed by substrate addition and measured after 30 mins
# Histone deacetylase 3, sequence (O15379 whole entry, the tested form may be a part): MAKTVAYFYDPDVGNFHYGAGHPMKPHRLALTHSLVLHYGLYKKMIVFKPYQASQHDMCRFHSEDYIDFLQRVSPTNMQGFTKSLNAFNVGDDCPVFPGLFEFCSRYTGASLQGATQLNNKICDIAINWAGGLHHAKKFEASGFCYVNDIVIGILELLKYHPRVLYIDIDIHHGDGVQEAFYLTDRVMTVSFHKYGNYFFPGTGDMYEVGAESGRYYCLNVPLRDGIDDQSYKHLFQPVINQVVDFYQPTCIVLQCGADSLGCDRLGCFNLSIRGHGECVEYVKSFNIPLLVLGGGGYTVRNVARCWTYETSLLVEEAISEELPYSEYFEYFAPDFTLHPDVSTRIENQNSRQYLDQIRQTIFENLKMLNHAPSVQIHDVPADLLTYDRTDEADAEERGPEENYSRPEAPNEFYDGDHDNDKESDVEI
# [2] = target: T2, Protein deacetylase HDAC6 (Homo sapiens, UniProt Q9UBN7); test: Inhibition of full length N-terminal GST-tagged human recombinant HDAC6 (1 to 1215 residues) expressed in Baculovirus infected Sf9 cells using Ac-Leu-Gly-Lys (Ac)-AMC as substrate pretreated for 5 mins followed by substrate addition and measured after 30 mins
# T2 sequence (Q9UBN7 whole entry): T1 sequence (whole entry)
# How it was run: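 HDAC6 at 15 ng/well in Tris buffer pH 8.0 with MgCl2, BSA, NaCl and KCl. Ten 3-fold dilutions preincubated 5 min at room temperature, then 10 μM Ac-Leu-Gly-Lys(Ac)-AMC for 30 min at 37 °C. IC50 by normalized dose–response nonlinear fit; performed at least three times.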
# Histone deacetylase 8 = target: T3, Histone deacetylase 8 (Homo sapiens, UniProt Q9BY41); test: Inhibition of full length C-terminal his-tagged human recombinant HDAC8 ([…]) expressed in baculovirus in Sf9 insect cells using Ac-Leu-Gly-Lys (Tfa)-AMC as substrate pretreated for 5 mins followed by substrate addition and measured after 30 mins
# T3 sequence (Q9BY41 whole entry): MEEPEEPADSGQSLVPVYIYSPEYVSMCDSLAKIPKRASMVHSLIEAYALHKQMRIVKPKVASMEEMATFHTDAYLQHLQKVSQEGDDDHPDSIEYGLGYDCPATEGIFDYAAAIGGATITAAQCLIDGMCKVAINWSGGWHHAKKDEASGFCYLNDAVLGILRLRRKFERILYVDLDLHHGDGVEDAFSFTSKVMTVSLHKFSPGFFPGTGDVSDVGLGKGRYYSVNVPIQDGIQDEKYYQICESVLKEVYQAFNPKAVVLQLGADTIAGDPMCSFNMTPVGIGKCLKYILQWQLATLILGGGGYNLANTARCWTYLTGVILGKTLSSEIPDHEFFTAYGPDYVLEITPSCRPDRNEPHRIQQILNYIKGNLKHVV
# Tubulin (Sus scrofa) = Tubulin (Sus scrofa) (UniProt P02554+P02550); test: Inhibition of pig brain tubulin polymerization at 10 uM measured after 20 mins by spectrometric method relative to control
# Tubulin (Sus scrofa), sequence (P02550 whole entry, looked up): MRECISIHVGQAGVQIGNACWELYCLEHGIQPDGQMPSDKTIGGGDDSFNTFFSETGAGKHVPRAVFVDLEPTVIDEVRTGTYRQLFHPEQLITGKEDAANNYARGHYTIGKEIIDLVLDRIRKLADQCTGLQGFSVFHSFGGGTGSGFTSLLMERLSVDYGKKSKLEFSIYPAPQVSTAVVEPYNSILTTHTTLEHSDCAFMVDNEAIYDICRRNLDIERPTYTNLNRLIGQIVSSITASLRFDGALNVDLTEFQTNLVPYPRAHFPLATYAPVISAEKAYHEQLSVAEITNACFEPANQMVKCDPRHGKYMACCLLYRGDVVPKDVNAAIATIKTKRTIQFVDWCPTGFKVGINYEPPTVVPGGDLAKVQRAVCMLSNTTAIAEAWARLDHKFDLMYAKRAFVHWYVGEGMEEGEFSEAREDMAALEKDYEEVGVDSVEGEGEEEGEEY
# Tubulin (Sus scrofa), sequence (P02554 whole entry, looked up): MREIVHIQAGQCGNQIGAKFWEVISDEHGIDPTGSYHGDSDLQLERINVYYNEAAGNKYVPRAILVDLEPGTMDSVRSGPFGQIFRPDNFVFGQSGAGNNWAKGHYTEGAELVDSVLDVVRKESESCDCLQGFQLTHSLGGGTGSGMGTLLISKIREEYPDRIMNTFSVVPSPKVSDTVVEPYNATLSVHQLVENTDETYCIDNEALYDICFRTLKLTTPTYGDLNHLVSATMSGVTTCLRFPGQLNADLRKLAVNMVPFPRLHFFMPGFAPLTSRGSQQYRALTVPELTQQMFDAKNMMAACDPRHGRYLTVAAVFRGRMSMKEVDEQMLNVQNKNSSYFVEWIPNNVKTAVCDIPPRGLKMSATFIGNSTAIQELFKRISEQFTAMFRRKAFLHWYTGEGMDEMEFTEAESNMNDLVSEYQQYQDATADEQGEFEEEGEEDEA
# How it was run: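 Pig brain tubulin was purified by three assembly/disassembly cycles and then phosphocellulose chromatography. Compound at 10 μM in PEM buffer with 1 mM GTP and 5% glycerol at 37 °C. Polymerization followed at 340 nm; inhibition taken at 20 min versus vehicle control.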
# [3] = Antiproliferative activity against human YCC-11 cells assessed as inhibition of cell viability; format: functional, cell-based
# [4] = Antiproliferative activity against human YCC3/7 cells assessed as inhibition of cell viability; format: functional, cell-based
Compound,IC50 (HCT-116) [µM],IC50 (B16-F10) [µM],IC50 (Jurkat) [µM],IC50 (A549) [µM],inhibition [1] [%],IC50 (Histone deacetylase 1) [µM],IC50 (Histone deacetylase 3) [µM],IC50 [2] [µM],IC50 (Histone deacetylase 8) [µM],inhibition (Tubulin (Sus scrofa)) [%],IC50 [3] [µM],IC50 [4] [µM]
COc1cc(C(=O)c2csc(-c3ccc(NC(=O)CCCCCC(=O)NO)cc3)n2)cc(OC)c1OC,1.9,> 10,0.15,> 10,> 50,19.1,12.2,1.94,4.17,,,
COc1cc(C(=O)c2csc(-c3ccc(NC(=O)/C=C/C(=O)NO)cc3)n2)cc(OC)c1OC,2.82,1.48,0.5,> 10,> 50,17.5,13,1.05,3.9,,,
COc1cc(C(=O)c2csc(-c3ccc(C#CCCC(=O)Nc4ccccc4N)cc3)n2)cc(OC)c1OC,2.11,> 10,0.26,> 10,,9.77,1.98,20.2,6.55,,,
COc1cc(C(=O)c2csc(-c3ccc(OCc4ccc(C(=O)NO)cc4)cc3)n2)cc(OC)c1OC,2.55,2.77,0.38,10,> 50,7.19,12.6,1.98,7.98,,,
COc1cc(C(=O)c2csc(-c3ccc(NC(=O)CCCC(=O)NO)cc3)n2)cc(OC)c1OC,0.15,0.75,0.04,> 10,> 50,10.1,13.6,1.73,6.32,,,
COc1cc(C(=O)c2csc(-c3ccc(NC(=O)CCCCCC(=O)Nc4ccccc4N)cc3)n2)cc(OC)c1OC,0.67,> 10,0.02,2.36,,8.53,0.39,27.3,8.5,24,,
COc1cc(C(=O)c2csc(-c3ccc(NC(=O)CCCCC(=O)NO)cc3)n2)cc(OC)c1OC,0.77,> 10,0.06,> 10,> 50,16.6,13.1,2.55,3.28,,,
COc1cc(C(=O)c2csc(-c3ccc(NCCC(=O)Nc4ccccc4N)cc3)n2)cc(OC)c1OC,0.6,0.67,0.03,> 10,,10.7,0.38,23.8,8.28,19,,
COc1cc(C(=O)c2csc(-c3ccc(NC(=O)CCCCC(=O)Nc4ccccc4N)cc3)n2)cc(OC)c1OC,0.44,0.83,0.02,1.54,,8.12,0.18,36.4,8.74,28,,
COc1cc(C(=O)c2csc(-c3ccc(NC(=O)CC(=O)Nc4ccccc4N)cc3)n2)cc(OC)c1OC,1.01,> 10,0.06,> 10,,4.07,0.36,21.1,12,65,,
COc1cc(C(=O)c2csc(-c3ccc(OCCCCCCC(=O)Nc4ccccc4N)cc3)n2)cc(OC)c1OC,1.91,1.89,0.7,2.44,,7.49,0.47,27.1,7.49,18,,
COc1cc(C(=O)c2csc(-c3ccc(NC(=O)CCCCCCC(=O)Nc4ccccc4N)cc3)n2)cc(OC)c1OC,0.36,0.91,0.03,2.1,,9.88,1.73,29.2,10.2,,3.68,5.31
COc1cc(C(=O)c2csc(-c3ccc(NCC(=O)Nc4ccccc4N)cc3)n2)cc(OC)c1OC,1.64,2.35,0.06,2.2,,9.8,1.76,27.1,9.11,,,
COc1cc(C(=O)c2csc(-c3ccc(NC(=O)CCC(=O)NO)cc3)n2)cc(OC)c1OC,2.51,0.92,0.42,5.83,> 50,7.36,12.3,1.86,5.14,,,
COc1cc(C(=O)c2csc(-c3ccc(OCc4ccc(/C=C/C(=O)NO)cc4)cc3)n2)cc(OC)c1OC,2.78,2.21,0.48,> 10,> 50,6.86,8.86,2.07,7.1,,,
COc1cc(C(=O)c2csc(-c3ccc(NC(=O)c4ccc(C(=O)Nc5ccccc5N)cc4)cc3)n2)cc(OC)c1OC,1.42,4.32,0.52,6.58,,10.5,3.46,36.3,2.08,,,
COc1cc(C(=O)c2csc(-c3ccc(/C=C/C(=O)Nc4ccccc4N)cc3)n2)cc(OC)c1OC,0.79,0.81,0.01,> 10,,11,0.17,22.5,3.11,30,,
